Laboratory results as given in ChEMBL document CHEMBL4261600 (Eur J Med Chem, 2018).

How the values were obtained:
[1] = biological target: Serine/threonine-protein kinase OSR1 (Homo sapiens) (UniProt O95747); experiment: Binding affinity to wild-type human full length OSR1 (M1 to S527 residues) expressed in mammalian expression system assessed as remaining unbound target protein level at 1000 nM by Kinomescan method relative to control
Method in brief: (§1)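 Single-point competition binding screen across a panel of 468 kinases and mutants, with the inhibitor at 1 μM. Binding is read out as percent of a DMSO control, and targets below 1 percent control were classed as strong binders.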

[2] = biological target: Tyrosine-protein kinase receptor Tie-1 (Homo sapiens) (UniProt P35590); experiment: Binding affinity to wild-type human partial length TIE1 (T819 to A1138 residues) expressed in bacterial expression system assessed as remaining unbound target protein level at 1000 nM by Kinomescan method relative to control
[3] = biological target: 5'-AMP-activated protein kinase catalytic subunit alpha-2 (Homo sapiens) (UniProt P54646); experiment: Binding affinity to wild-type human partial length AMPK alpha2 (M1 to E306 residues) expressed in bacterial expression system assessed as remaining unbound target protein level at 1000 nM by Kinomescan method relative to control
Method in brief: (§2)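 Profiled in a KINOMEscan binding panel with the inhibitor at a single concentration of 1 μM. Binding to each kinase was read out as percent of control, relative to a DMSO control. Strong binders were defined as those with a percent control value below 1.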

[4] = system: Phosphatidylinositol 4,5-bisphosphate 3-kinase catalytic subunit alpha isoform (Homo sapiens), P42336 [E542K]; experiment: Binding affinity to human partial length PIK3CA E542K mutant (R108 to N1068 residues) expressed in mammalian expression system assessed as remaining unbound target protein level at 1000 nM by Kinomescan method relative to control
Method in brief: (§3)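 KINOMEscan competition-binding profiling across the panel of 468 kinases and mutants, with inhibitor tested at 1 μM. Binding is expressed as percent of control, with DMSO as the reference control.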

[5] = biological target: Phosphatidylinositol 4,5-bisphosphate 3-kinase catalytic subunit gamma isoform (Homo sapiens) (UniProt P48736); experiment: Binding affinity to wild-type human partial length PIK3CG (S144 to A1102 residues) expressed in mammalian expression system assessed as remaining unbound target protein level at 1000 nM by Kinomescan method relative to control
[6] = biological target: Serine/threonine-protein kinase 36 (Homo sapiens) (UniProt Q9NRP7); experiment: Binding affinity to wild-type human partial length STK36 (M1 to T271 residues) expressed in bacterial expression system assessed as remaining unbound target protein level at 1000 nM by Kinomescan method relative to control
[7] = biological target: Receptor-interacting serine/threonine-protein kinase 2 (Homo sapiens) (UniProt O43353); experiment: Binding affinity to wild-type human partial length RIPK2 (M1 to K310 residues) expressed in bacterial expression system assessed as remaining unbound target protein level at 1000 nM by Kinomescan method relative to control
[8] = AUC (0 to infinity) in Sprague-Dawley rat at 20 mg/kg, po by LC-MS/MS analysis; type: ADME, organism-based; design: dose 20 mg/kg, route oral, time infinity; details: in vivo
Method in brief: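 Non-compartmental PK. Male SD rats 190-210 g, mice and beagle dogs acclimatized one week, fasted 12 h with water, split into iv and po groups (mice 48, rats 6, dogs 6). iv 3/3/2 mg/kg (mice/rats/dogs); po 10/20/10 mg/kg; vehicle DMSO in 5% glucose water. Blood at 2 or 5 to 720 min; plasma protein-precipitated with methanol, caffeine internal standard, LC-MS/MS.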

[9] = biological target: Cyclin-dependent kinase 16 (Homo sapiens) (UniProt Q00536); experiment: Binding affinity to wild-type human partial length PCTK1 (G160 to A474 residues) expressed in mammalian expression system assessed as remaining unbound target protein level at 1000 nM by Kinomescan method relative to control
Method in brief: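 KINOMEscan binding panel of 468 kinases/mutants. Inhibitor was tested at a single concentration of 1 μM. Binding is reported as percent of control, defined relative to a DMSO control.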

[10] = biological target: Serine/threonine-protein kinase MAK (Homo sapiens) (UniProt P20794); experiment: Binding affinity to wild-type human partial length MAK (M1 to P314 residues) expressed in bacterial expression system assessed as remaining unbound target protein level at 1000 nM by Kinomescan method relative to control
[11] = biological target: Tyrosine-protein kinase ABL1 (Homo sapiens) (UniProt P00519); experiment: Binding affinity to wild-type human phosphorylated ABL1 (S229 to K512 residues) expressed in mammalian expression system assessed as remaining unbound target protein level at 1000 nM by Kinomescan method relative to control
[12] = biological target: cAMP-dependent protein kinase catalytic subunit beta (Homo sapiens) (UniProt P22694); experiment: Binding affinity to wild-type human full length PKAC-beta (M1 to F351 residues) expressed in bacterial expression system assessed as remaining unbound target protein level at 1000 nM by Kinomescan method relative to control; method in brief: as §2
[13] = Cmax in mouse at 3 mg/kg, iv by LC-MS/MS analysis; type: ADME, organism-based; design: dose 3 mg/kg, route intravenous; details: in vivo
[14] = system: Proto-oncogene tyrosine-protein kinase receptor Ret (Homo sapiens), P07949 [V804L]; experiment: Binding affinity to human partial length RET V804L mutant (E713 to D1014 residues) expressed in bacterial expression system assessed as remaining unbound target protein level at 1000 nM by Kinomescan method relative to control; method in brief: as §3
[15] = biological target: Serine/threonine-protein kinase 32A (Homo sapiens) (UniProt Q8WU08); experiment: Binding affinity to wild-type human full length YANK1 (M1 to L396 residues) expressed in mammalian expression system assessed as remaining unbound target protein level at 1000 nM by Kinomescan method relative to control; method in brief: as §2
[16] = biological target: Cyclin-dependent kinase 11B (Homo sapiens, UniProt P21127); experiment: Inhibition of recombinant GST-tagged inactive state of human CDK11
[17] = system: SK-N-BE(2)-M17; experiment: Antiproliferative activity against human BE(2)-M17 cells after 72 hrs by Celltiter-Glo assay; type: functional; details: SK-N-BE(2)-M17, 72 h
Method in brief: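 Cells seeded at 3000/well in 96-well plates, exposed to serially diluted compound for 72 h at 37 °C, 5% CO2. Viability read by CellTiter-Glo luminescence and normalized to DMSO control. GI50 derived from curve fit, mean of three independent measurements. Culture media: DMEM/10% FBS for adherent lines; IMDM for MV4-11 and MEC-1/2; RPMI 1640 for suspension lines and CHL.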

[18] = MRT (0 to infinity) in Sprague-Dawley rat at 3 mg/kg, iv by LC-MS/MS analysis; type: ADME, organism-based; details: in vivo
[19] = system: Tyrosine-protein kinase ABL1 (Homo sapiens), P00519 [T315I]; experiment: Binding affinity to human phosphorylated ABL1 T315I mutant (S229 to K512 residues) expressed in mammalian expression system assessed as remaining unbound target protein level at 1000 nM by Kinomescan method relative to control; method in brief: as §1
[20] = biological target: Serine/threonine-protein kinase SIK3 (Homo sapiens) (UniProt Q9Y2K2); experiment: Binding affinity to wild-type human partial length QSK (A90 to L395 residues) expressed in mammalian expression system assessed as remaining unbound target protein level at 1000 nM by Kinomescan method relative to control

Chain of Receptor-interacting serine/threonine-protein kinase 2 (Homo sapiens) (O43353 whole entry, the tested form may be a part): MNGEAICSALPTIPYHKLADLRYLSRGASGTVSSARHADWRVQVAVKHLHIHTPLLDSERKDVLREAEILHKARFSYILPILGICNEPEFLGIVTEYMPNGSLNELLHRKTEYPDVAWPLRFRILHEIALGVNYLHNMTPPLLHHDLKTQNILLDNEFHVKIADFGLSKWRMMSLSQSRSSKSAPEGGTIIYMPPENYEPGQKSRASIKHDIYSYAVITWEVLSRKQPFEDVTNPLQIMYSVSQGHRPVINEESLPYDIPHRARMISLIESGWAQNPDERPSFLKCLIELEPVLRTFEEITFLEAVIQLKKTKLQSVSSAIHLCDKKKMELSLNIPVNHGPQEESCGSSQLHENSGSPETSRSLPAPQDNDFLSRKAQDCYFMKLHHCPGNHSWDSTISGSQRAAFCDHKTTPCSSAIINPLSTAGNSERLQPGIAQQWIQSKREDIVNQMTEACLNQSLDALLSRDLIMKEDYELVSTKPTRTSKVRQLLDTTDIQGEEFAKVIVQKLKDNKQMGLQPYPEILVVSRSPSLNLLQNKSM
Chain of 5'-AMP-activated protein kinase catalytic subunit alpha-2 (Homo sapiens) (P54646 whole entry, looked up, the tested form may be a part): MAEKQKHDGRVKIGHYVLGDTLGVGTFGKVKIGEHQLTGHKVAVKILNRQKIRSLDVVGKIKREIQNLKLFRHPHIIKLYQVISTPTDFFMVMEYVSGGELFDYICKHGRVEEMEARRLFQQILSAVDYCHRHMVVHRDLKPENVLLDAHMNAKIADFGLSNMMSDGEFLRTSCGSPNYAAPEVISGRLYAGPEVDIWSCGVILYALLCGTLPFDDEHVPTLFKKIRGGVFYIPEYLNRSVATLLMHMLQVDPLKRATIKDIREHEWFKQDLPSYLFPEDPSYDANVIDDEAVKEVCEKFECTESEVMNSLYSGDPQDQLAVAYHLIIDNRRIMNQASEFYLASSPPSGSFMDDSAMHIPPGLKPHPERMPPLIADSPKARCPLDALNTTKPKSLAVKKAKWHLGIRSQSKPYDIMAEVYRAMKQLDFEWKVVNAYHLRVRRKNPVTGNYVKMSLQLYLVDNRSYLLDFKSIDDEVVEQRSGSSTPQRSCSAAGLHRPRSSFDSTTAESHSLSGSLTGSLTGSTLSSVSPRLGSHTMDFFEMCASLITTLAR
Chain of Phosphatidylinositol 4,5-bisphosphate 3-kinase catalytic subunit alpha isoform (Homo sapiens), P42336 [E542K] (P42336 whole entry E542K, the tested form may be a part, canonical isoform): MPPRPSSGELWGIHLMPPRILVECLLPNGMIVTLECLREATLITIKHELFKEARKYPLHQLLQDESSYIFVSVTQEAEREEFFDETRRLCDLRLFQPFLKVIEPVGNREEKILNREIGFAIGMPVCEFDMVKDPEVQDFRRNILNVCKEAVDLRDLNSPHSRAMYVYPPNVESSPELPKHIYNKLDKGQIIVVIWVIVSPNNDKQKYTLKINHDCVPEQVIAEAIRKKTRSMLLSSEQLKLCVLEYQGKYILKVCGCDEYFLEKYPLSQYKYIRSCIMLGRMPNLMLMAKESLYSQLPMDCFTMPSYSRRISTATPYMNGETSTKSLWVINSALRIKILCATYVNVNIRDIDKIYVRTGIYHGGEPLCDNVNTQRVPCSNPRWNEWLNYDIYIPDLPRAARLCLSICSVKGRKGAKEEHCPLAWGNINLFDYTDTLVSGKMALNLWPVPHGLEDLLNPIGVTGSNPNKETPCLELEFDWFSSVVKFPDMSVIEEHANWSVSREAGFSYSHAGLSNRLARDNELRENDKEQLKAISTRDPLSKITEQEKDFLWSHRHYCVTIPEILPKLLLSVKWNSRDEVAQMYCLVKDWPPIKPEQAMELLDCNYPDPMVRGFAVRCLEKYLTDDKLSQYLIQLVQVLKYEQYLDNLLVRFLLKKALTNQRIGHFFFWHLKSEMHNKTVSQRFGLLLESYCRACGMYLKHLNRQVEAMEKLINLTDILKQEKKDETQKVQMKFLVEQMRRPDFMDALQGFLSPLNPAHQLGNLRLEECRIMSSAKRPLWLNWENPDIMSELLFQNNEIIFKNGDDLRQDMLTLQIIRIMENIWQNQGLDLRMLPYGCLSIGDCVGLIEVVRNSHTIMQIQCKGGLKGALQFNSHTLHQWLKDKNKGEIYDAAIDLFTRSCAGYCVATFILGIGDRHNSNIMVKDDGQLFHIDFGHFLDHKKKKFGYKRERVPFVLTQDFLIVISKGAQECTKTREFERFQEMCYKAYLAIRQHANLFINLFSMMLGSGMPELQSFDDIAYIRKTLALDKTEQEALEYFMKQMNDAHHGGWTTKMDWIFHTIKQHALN
Chain of Proto-oncogene tyrosine-protein kinase receptor Ret (Homo sapiens), P07949 [V804L] (P07949 whole entry V804L, the tested form may be a part): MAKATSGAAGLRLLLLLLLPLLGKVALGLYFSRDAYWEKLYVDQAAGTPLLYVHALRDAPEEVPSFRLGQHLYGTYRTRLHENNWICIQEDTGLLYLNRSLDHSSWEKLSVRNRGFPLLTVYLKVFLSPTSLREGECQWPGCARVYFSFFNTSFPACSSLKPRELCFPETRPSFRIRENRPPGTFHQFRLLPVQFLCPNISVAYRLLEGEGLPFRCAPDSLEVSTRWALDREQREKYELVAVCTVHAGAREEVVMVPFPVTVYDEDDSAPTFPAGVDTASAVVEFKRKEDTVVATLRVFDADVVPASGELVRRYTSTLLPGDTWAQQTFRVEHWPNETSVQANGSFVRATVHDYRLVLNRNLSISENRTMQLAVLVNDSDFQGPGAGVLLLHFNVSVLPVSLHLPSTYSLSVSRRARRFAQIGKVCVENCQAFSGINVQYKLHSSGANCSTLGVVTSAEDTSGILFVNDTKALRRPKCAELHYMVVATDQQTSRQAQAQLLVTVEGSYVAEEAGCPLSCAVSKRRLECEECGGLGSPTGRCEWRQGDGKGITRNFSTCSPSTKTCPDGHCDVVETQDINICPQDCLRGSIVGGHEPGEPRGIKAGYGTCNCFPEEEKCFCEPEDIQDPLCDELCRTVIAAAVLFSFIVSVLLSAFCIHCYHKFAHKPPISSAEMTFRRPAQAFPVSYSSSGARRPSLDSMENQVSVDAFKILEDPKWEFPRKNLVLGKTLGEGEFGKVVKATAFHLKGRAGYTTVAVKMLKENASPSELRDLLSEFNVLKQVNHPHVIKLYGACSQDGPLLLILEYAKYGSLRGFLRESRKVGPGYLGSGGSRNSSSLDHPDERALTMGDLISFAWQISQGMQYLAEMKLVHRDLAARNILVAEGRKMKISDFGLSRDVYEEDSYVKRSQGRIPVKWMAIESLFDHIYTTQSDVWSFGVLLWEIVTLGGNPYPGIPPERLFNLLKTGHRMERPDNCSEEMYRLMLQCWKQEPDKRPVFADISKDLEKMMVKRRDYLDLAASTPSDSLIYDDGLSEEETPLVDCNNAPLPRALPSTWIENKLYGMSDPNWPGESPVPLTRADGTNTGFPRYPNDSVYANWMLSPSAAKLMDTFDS
Chain of Tyrosine-protein kinase receptor Tie-1 (Homo sapiens) (P35590 whole entry, the tested form may be a part): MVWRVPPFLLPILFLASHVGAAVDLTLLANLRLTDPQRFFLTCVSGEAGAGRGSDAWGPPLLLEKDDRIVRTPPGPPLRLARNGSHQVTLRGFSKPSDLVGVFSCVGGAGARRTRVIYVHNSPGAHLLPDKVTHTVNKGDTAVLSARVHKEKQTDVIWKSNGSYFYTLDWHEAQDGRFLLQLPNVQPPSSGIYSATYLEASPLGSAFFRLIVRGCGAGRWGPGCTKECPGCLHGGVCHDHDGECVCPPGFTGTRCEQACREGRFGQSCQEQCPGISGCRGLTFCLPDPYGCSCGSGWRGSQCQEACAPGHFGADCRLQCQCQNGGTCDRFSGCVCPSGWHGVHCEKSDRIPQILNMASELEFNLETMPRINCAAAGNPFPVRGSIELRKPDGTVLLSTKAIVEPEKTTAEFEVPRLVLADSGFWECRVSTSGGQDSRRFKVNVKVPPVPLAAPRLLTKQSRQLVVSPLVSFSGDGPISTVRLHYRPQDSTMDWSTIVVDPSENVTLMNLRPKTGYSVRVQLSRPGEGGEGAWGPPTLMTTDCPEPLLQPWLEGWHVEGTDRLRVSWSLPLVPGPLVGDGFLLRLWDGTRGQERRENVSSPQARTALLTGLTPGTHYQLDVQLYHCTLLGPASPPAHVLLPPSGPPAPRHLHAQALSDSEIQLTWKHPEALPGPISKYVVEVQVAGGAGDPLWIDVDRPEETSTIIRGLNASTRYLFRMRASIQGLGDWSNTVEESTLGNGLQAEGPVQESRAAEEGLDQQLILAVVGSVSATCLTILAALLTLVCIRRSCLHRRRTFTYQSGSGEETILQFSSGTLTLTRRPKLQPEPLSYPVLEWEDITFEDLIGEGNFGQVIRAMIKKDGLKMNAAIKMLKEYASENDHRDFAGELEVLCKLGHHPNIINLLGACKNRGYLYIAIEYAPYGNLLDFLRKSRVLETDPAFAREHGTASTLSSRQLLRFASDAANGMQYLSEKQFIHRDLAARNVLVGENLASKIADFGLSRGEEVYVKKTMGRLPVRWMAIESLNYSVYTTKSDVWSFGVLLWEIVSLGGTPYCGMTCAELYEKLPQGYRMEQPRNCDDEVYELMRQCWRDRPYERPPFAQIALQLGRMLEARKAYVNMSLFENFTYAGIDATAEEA
Chain of Cyclin-dependent kinase 16 (Homo sapiens) (Q00536 whole entry, the tested form may be a part): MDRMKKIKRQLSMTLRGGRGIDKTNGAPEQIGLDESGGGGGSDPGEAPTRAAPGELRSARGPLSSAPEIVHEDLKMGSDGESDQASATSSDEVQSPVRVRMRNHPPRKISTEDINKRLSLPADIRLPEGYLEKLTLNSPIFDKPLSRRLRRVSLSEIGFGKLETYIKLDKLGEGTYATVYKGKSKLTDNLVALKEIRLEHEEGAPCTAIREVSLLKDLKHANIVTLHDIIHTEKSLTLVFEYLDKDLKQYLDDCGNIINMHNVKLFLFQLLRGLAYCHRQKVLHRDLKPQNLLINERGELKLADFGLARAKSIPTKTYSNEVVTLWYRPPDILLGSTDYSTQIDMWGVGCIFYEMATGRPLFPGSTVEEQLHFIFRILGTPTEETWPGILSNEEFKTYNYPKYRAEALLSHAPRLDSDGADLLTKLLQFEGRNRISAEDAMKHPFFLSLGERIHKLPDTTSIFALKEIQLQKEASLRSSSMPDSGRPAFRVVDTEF

## COCCN[C@H]1CC[C@H](Nc2cc(-c3csc(NCC4(C#N)CCOCC4)n3)c(Cl)cn2)CC1
[1]
  Activity: 100%
[2]
  Activity: 80%
[3]
  Activity: 100%
[4]
  Activity: 96%
[5]
  Activity: 99%
[6]
  Activity: 83%
[7]
  Activity: 96%
[8]
  AUC(0-inf): 1990 ng·h/mL
[9]
  Activity: 46%
[10]
  Activity: 100%
[11]
  Activity: 91%
[12]
  Activity: 92%
[13]
  Cmax: 573 ng/mL
[14]
  Activity: 92%
[15]
  Activity: 100%
[16]
  IC50: > 10000 nM
[17]
  GI50: 34 nM
[18]
  MRT inf: 6.33 h
[19]
  Activity: 95%
[20]
  Activity: 79%
